ChEMBL document CHEMBL1139668, “Structure-activity relationship studies on niphimycin, a guanidylpolyol macrolide antibiotic. Part 1: The role of the N-methyl-N''-alkylguanidinium moiety” (2006)
In brackets after ≈: the same amount, converted by molar mass. Activity calls are given as the source filed them. No cut-off for these calls is given here.

Experiments:
Saccharomyces cerevisiae [1] = assay: Antimicrobial activity against Saccharomyces cerevisiae X2180 1A; format: functional
Saccharomyces cerevisiae [2] = assay: Antimicrobial activity against Saccharomyces cerevisiae IFO 0203; format: functional
[3] = test system: Schizosaccharomyces pombe; assay: Antimicrobial activity against Schizosaccharomyces pombe IFO 0342; format: functional
[4] = test system: Schizosaccharomyces pombe; assay: Antimicrobial activity against Schizosaccharomyces pombe L972 h-; format: functional
[5] = test system: Schizosaccharomyces pombe; assay: Antimicrobial activity against Schizosaccharomyces pombe SA21 h+; format: functional
Candida albicans = assay: Antimicrobial activity against Candida albicans IFO 1061; format: functional
Rhodotorula mucilaginosa = assay: Antimicrobial activity against Rhodotorula mucilaginosa IFO 0001; format: functional
Aspergillus niger = assay: Antifungal activity against Aspergillus niger ATCC 6275; format: functional
Mucor mucedo = assay: Antifungal activity against Mucor mucedo IFO 7684; format: functional
Penicillium chrysogenum = assay: Antifungal activity against Penicillium chrysogenum IFO 4626; format: functional
Rhizopus arrhizus = assay: Antifungal activity against Rhizopus oryzae IFO 4766; format: functional
Escherichia coli = assay: Antibacterial activity against Escherichia coli IFO 2545; format: functional
In short: (§1)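 MIC by serial twofold broth dilution; bacteria grown in 3% nutrient broth at 37 °C, read after 24 h of cultivation.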

Bacillus subtilis = assay: Antibacterial activity against Bacillus subtilis IFO 3007; format: functional; in short: as §1
Micrococcus luteus = assay: Antibacterial activity against Micrococcus luteus IFO 3333; format: functional; in short: as §1
Saccharomyces cerevisiae [6] = assay: ROS production in Saccharomyces cerevisiae cells at 10 uM; format: functional, organism-based
In short: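 Yeast cells (10^7 cells/ml) preloaded with 40 µM DCFH-DA in YPD at 30 °C for 60 min, then exposed to compound in YPD at 30 °C for 60 min. Cells washed and resuspended in PBS. Fluorescence read at ex 480/em 530 nm and given in arbitrary units.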

Saccharomyces cerevisiae [7] = assay: ROS production in Saccharomyces cerevisiae cells at lethal concentration; format: functional, organism-based
In short: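 S. cerevisiae cells (10^7 cells/ml) preloaded with 40 µM DCFH-DA in YPD medium, 30 °C, 60 min. Then exposed to compound in YPD at 30 °C for 60 min, washed and resuspended in phosphate-buffered saline. Fluorescence of 10^7 cells read at excitation 480 nm, emission 530 nm. Intensity reported directly as arbitrary units.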

| Compound | MIC (Saccharomyces cerevisiae [1]) [µM] | MIC (Saccharomyces cerevisiae [2]) [µM] | MIC [3] [µM] | MIC [4] [µM] | MIC [5] [µM] | MIC (Candida albicans) [µM] | MIC (Rhodotorula mucilaginosa) [µM] | MIC (Aspergillus niger) [µM] | MIC (Mucor mucedo) [µM] | MIC (Penicillium chrysogenum) [µM] | MIC (Rhizopus arrhizus) [µM] | MIC (Escherichia coli) [µM] | MIC (Bacillus subtilis) [µM] | MIC (Micrococcus luteus) [µM] | Activity (Saccharomyces cerevisiae [6]) | Activity (Saccharomyces cerevisiae [7]) |
| --- | --- | --- | --- | --- | --- | --- | --- | --- | --- | --- | --- | --- | --- | --- | --- | --- |
| CCCCCCCC/N=C(\N)NC | > 400 | > 400 | 400 (≈ 74.1 µg/mL) | 200 (≈ 37.1 µg/mL) | 400 (≈ 74.1 µg/mL) | > 400 | > 400 | > 400 | > 400 | 100 (≈ 18.5 µg/mL) | > 400 | 400 (≈ 74.1 µg/mL) | > 400 | > 400 | – | – |
| CCCCCCCCCCCC/N=C(\N)NC | 100 (≈ 24.1 µg/mL) | 100 (≈ 24.1 µg/mL) | 50 (≈ 12.1 µg/mL) | 50 (≈ 12.1 µg/mL) | 50 (≈ 12.1 µg/mL) | 400 (≈ 96.6 µg/mL) | 50 (≈ 12.1 µg/mL) | 50 (≈ 12.1 µg/mL) | 50 (≈ 12.1 µg/mL) | 25 (≈ 6.04 µg/mL) | 200 (≈ 48.3 µg/mL) | 50 (≈ 12.1 µg/mL) | 25 (≈ 6.04 µg/mL) | > 400 | – | – |
| C[C@@H]1[C@H](O)[C@@H](C)/C=C/C=C/C=C/C=C/C=C/C=C/C=C/[C@H](O[C@@H]2O[C@H](C)[C@@H](O)[C@H](N)[C@@H]2O)C[C@@H]2O[C@](O)(C[C@@H](O)C[C@@H](O)[C@H](O)CC[C@@H](O)C[C@@H](O)CC(=O)O[C@H]1C)C[C@H](O)[C@H]2C(=O)O | – | – | – | – | – | – | – | – | – | – | – | – | – | – | inactive | – |
| C/N=C(/N)NCCCCCCCCCCCCO | > 400 | > 400 | > 400 | > 400 | > 400 | > 400 | > 400 | > 400 | > 400 | > 400 | > 400 | > 400 | > 400 | > 400 | – | – |
| CCCC/N=C(\N)NC | > 400 | > 400 | > 400 | > 400 | > 400 | > 400 | > 400 | > 400 | > 400 | 100 (≈ 12.9 µg/mL) | > 400 | 400 (≈ 51.7 µg/mL) | > 400 | > 400 | – | – |
| C/N=C(/N)NCCC/C=C/CCC[C@H](C)C[C@H](C)[C@H]1OC(=O)C(C)C(O)/C=C/C(C)C(O)CC(O)C(C)C(O)CCC(C)C(O)CC2(O)OC(CC(OC(=O)CC(=O)O)CC(O)CC(O)C(C)C(O)/C=C/C=C/C1C)CC(O)C2O (stereo not given in full) [NIPHIMYCIN] | 5 (≈ 5.71 µg/mL) | – | – | 2 (≈ 2.28 µg/mL) | – | 2 (≈ 2.28 µg/mL) | 2 (≈ 2.28 µg/mL) | 2 (≈ 2.28 µg/mL) | 10 (≈ 11.4 µg/mL) | 1 (≈ 1.14 µg/mL) | 1 (≈ 1.14 µg/mL) | – | 5 (≈ 5.71 µg/mL) | – | – | Active |
| CCCCCCCCCCCCCCCC/N=C(\N)NC | 100 (≈ 29.8 µg/mL) | 50 (≈ 14.9 µg/mL) | 25 (≈ 7.44 µg/mL) | 12.5 (≈ 3.72 µg/mL) | 12.5 (≈ 3.72 µg/mL) | 200 (≈ 59.5 µg/mL) | 12.5 (≈ 3.72 µg/mL) | 25 (≈ 7.44 µg/mL) | 12.5 (≈ 3.72 µg/mL) | 6.25 (≈ 1.86 µg/mL) | 50 (≈ 14.9 µg/mL) | 50 (≈ 14.9 µg/mL) | 12.5 (≈ 3.72 µg/mL) | > 400 | – | Active |
| C/N=C(/N)NCCCCCCCCCCCC(=O)O | 400 (≈ 109 µg/mL) | > 400 | 200 (≈ 54.3 µg/mL) | 200 (≈ 54.3 µg/mL) | 200 (≈ 54.3 µg/mL) | 400 (≈ 109 µg/mL) | 200 (≈ 54.3 µg/mL) | > 400 | 400 (≈ 109 µg/mL) | 400 (≈ 109 µg/mL) | > 400 | 400 (≈ 109 µg/mL) | 100 (≈ 27.1 µg/mL) | 400 (≈ 109 µg/mL) | – | – |
| CNC(=N)NCCCCCCCCCCCC(=O)OC | > 400 | > 400 | 400 (≈ 114 µg/mL) | 400 (≈ 114 µg/mL) | 400 (≈ 114 µg/mL) | > 400 | 200 (≈ 57.1 µg/mL) | 200 (≈ 57.1 µg/mL) | > 400 | 200 (≈ 57.1 µg/mL) | > 400 | 400 (≈ 114 µg/mL) | 400 (≈ 114 µg/mL) | > 400 | – | – |
